Reference: the RNAGym collection of RNA variant scans (doi:10.1126/science.aae0568)
Variants at the floor of the assay were thinned out.

B1: tRNA (parent)
chain: GUUCCGUUGGCGUAAUGGUAACGCGUCUCCCUCCUAAGGAGAAGACUGCGGGUUCGAGUCCCGUACGGAACG

Variants of: B1
Test: yeast fitness relative to wild type (ratio to wild type); higher = fitter; tRNA-Arg(CCU), competitive growth, 37 C, YPD
How it was run: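 The tRNA-Arg(CCU) gene variants were made by chemical synthesis with a 3% per-site mutation rate at 69 sites and inserted at the native genomic locus of Saccharomyces cerevisiae. After pooling, the strains were competed in YPD at 37°C for 24 hours in six parallel replicates. Gene amplicons from the start population and each end population were read by 100-nucleotide paired-end sequencing, and Darwinian fitness relative to wild type was taken from genotype frequency changes. Genotypes needed ≥ 100 starting reads, and estimates < 0.5 were set to 0.5.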

Compared with GUUCCGUUGGCGUAAUGGUAACGCGUCUCCCUCCUAAGGAGGAGACUGCGGGUUCGAGUCCCGUACGGAUCG, GUUCCGUUGGCGUAAUGGUAACGCGUCUCCCUCCUAAGGAGGAGACUACGCGUUCGAGUCCCGUACGGAACG is lower in yeast fitness: 0.941 for the first, at most 0.5 for the second.

Compared with GUUCCGUUGGCGUAAUGGUAACGCGUCUCCCUCCUAAGGAGGAGACUGCGGGUUCGAGUCCCGUACGGAACG, GUUCCGUUGGCGUAAUGGUAACGCGUCUCCCUCCUAAGGAGGAGACUGCGCGUUCGAGUCCCGUACGGAACG is lower in yeast fitness: 0.934 for the first, at most 0.5 for the second.

Compared with GUUCCGUUGGCGUAAUGGUAACGCGUCUCCCUCCUAAGGAGGAGACUGCGAGUUCGAGUCCCGUACGGAACG, GUUCCGUUGGCGUAAUGGUAACGCGUCUCCCUCCUAAGGAGGAGACUGGGGGUCCGAGUCCCCUACGGAUCG is lower in yeast fitness: 0.822 for the first, 0.547 for the second.

GUUCCGUUGGCGUAAUGGUAACGCGUCUCCCUCCUAAGGAGGAGUCUGCGGGUUCGAGUCCCGCACGGACCG and GUUCCGUUGGCGUAAUGGUAACGCGUCUCCCUCCUAAGGAGGAGACUGUGGGUUCGAGUCCCGUUCGGAACG cannot be ordered by yeast fitness: at most 0.5 for the first, at most 0.5 for the second.

Going from GUUCCGUUGGCGUAAUGGUAACGCGUCUCCCUCCUAAGGAGGAGACUGCGGGUUCGAGUCUCCUACGGAACG to GUUCCGUUGGCGUAAUGGUAACGCGUCUCCCUCCUAAGGAGGACACUGCGGGUUCGAGACCCGUACGGAACG, the yeast fitness rises from at most 0.5 to 0.537.

First: GUUCCGUUGGCGUAAUGGUAACGCGUCUCCCUCCUAAGGAGGAGGCUGCGGGUUCGAGUCCCGUACGGAACG
Second: GUUCCGUUGGCGUAAUGGUAACGCGUCUCCCUCCUAAGGAGGAGUCUGCGGGUUCGAGUCCCGUACGGAACG
The yeast fitness of the first is lower: 0.786 for the first, 0.952 for the second.

Going from GUUCCGUUGGCGUAAUGGUAACGCGUCUCCCUCCUAAGGAGGAGACUGCGGGUUCGAGUCCCGUACGGCACG to GUUCCGUUGGCGUAAUGGUAACGCGUCUCCCUCCUAAGGAGGAGACUGUGGGUUCGAGCCUCGUACGGAACG, the yeast fitness falls from 0.95 to at most 0.5.

GUUCCGUUGGCGUAAUGGUAACGCGUCUCCCUCCUAAGGAGGAGACUGCGGGUUCGAGUCACCUACGGAACG and GUUCCGUUGGCGUAAUGGUAACGCGUCUCCCUCCUAAGGAGGAGACUGCGGGUUCGAGUCACGUAAGGAACG cannot be ordered by yeast fitness: at most 0.5 for the first, at most 0.5 for the second.

First: GUUCCGUUGGCGUAAUGGUAACGCGUCUCCCUCCUAAGGAGGCGACUGCGGGUUCGAGUCCCGUACGGAACG
Second: GUUCCGUUGGCGUAAUGGUAACGCGUCUCCCUCCUAAGGAGGUGACUGCGGGUUCGAGUCCCGUACGGAACG
The yeast fitness of the first is higher: 1.17 for the first, 1.03 for the second.

First: GUUCCGUUGGCGUAAUGGUAACGCGUCUCCCUCCUAAGGAGGAGACUGCGGGUUGGAGUCCCGUACGGAACG
Second: GUUCCGUUGGCGUAAUGGUAACGCGUCUCCCUCCUAAGGAGGAGACUGCGGGUUCGAGUUCCGUACGGGUCG
The yeast fitness of the first is higher: 0.669 for the first, at most 0.5 for the second.

First: GUUCCGUUGGCGUAAUGGUAACGCGUCUCCCUCCUAAGGAGGAGACUGCGAGUUCGAGUUCCAUACGGAACG
Second: GUUCCGUUGGCGUAAUGGUAACGCGUCUCCCUCCUAAGGAGGAGACUGCGGGUUCGGGUCCCGUACGGAACG
The yeast fitness of the first is lower: at most 0.5 for the first, 0.768 for the second.

Going from GUUCCGUUGGCGUAAUGGUAACGCGUCUCCCUCCUAAGGAGGAGACUGCGGGUUCGUGUCCCGUACGGAACG to GUUCCGUUGGCGUAAUGGUAACGCGUCUCCCUCCUAAGGAGGGGAGUGCGGGUUCCAGUCCCGUACGGAACG, the yeast fitness falls from 0.714 to 0.57.

First: GUUCCGUUGGCGUAAUGGUAACGCGUCUCCCUCCUAAGGAGGAGACUGCGGGUUUGAGUCCCGUCCGGAACG
Second: GUUCCGUUGGCGUAAUGGUAACGCGUCUCCCUCCUAAGGAGGAGACUGCGGGUUCGAGUCCUGUACGGCACG
The yeast fitness of the first is lower: 0.535 for the first, 0.696 for the second.

First: GUUCCGUUGGCGUAAUGGUAACGCGUCUCCCUCCUAAGGAGGAGACUGCGGGUUCGAGUGGCGUACGGAACG
Second: GUUCCGUUGGCGUAAUGGUAACGCGUCUCCCUCCUAAGGAGGAGACUGGGGGUCCGAGUCCCCUACGGAACG
The yeast fitness of the first is lower: at most 0.5 for the first, 0.524 for the second.

First: GUUCCGUUGGCGUAAUGGUAACGCGUCUCCCUCCUAAGGAGGACACUGCGGGUUCGAGUCCCGUACGGAACG
Second: GUUCCGUUGGCGUAAUGGUAACGCGUCUCCCUCCUAAGGAGGAGACUGAGGGUUCGAGUCCCGUACGGAACG
The yeast fitness of the first is higher: 0.906 for the first, 0.782 for the second.

Compared with GUUCCGUUGGCGUAAUGGUAACGCGUCUCCCUCCUAAGGAGGAGACUGGGGGUUCGAGUCCCGUACGGAACG, GUUCCGUUGGCGUAAUGGUAACGCGUCUCCCUCCUAAGGAGGAGGCCGCGCGUUCGAGUCCCGUACGGAACG is lower in yeast fitness: 0.767 for the first, at most 0.5 for the second.

First: GUUCCGUUGGCGUAAUGGUAACGCGUCUCCCUCCUAAGGAGGAGAUUGCGGGUUCGAGUCCCGUACGGAACG
Second: GUUCCGUUGGCGUAAUGGUAACGCGUCUCCCUCCUAAGGAGGAGACUGUGAGUUCGAGUCCCGUACGGAACG
The yeast fitness of the first is higher: 0.974 for the first, 0.535 for the second.

First: GUUCCGUUGGCGUAAUGGUAACGCGUCUCCCUCCUAAGGAGGACACUGUGGGUUCGCGUCCCGUACGGAACG
Second: GUUCCGUUGGCGUAAUGGUAACGCGUCUCCCUCCUAAGGAGGAGACUGCGGGUUCGAGUCUCGUACGGAACG
The yeast fitness of the first is lower: at most 0.5 for the first, 0.853 for the second.

Going from GUUCCGUUGGCGUAAUGGUAACGCGUCUCCCUCCUAAGGAGGAGACUGCGGGUUCGAGUCACGUACGGAACG to GUUCCGUUGGCGUAAUGGUAACGCGUCUCCCUCCUAAGGAGGAGACUGCGGGUUCGAGUCCCGUAAGGAACG, the yeast fitness rises from 0.553 to 0.599.
